Measured values: ChEMBL document CHEMBL1124748, “Preparation of triazolo[1,5-c]pyrimidines as potential antiasthma agents” (J Med Chem, 1990)
pIC50: −log10 of the molar value.

system: not listed separately; assay: Antiasthmatic activity against the immunoglobulin E (IgE) antigen using the human basophil asthma model.; type: functional
Outline: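 Leukocytes washed and resuspended in pH 7.4 buffer (25 mM PIPES, 110 mM NaCl, 5 mM KCl, 0.6 mM CaCl2, 1.0 mM MgCl2, 0.03% HSA). Cells preincubated with drug 10 min at 37 °C, then incubated 1 h at 37 °C with shaking. Histamine in HClO4-treated supernatants measured fluorometrically against lysed-cell totals. Triplicates, controls sextuplicate. IC50 from linear regression of percent release.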

pIC50 | Structure (SMILES)
5.26 | Cc1cccc(-c2nccc3nc(N)nn23)c1
5.43 | Nc1nc2ccnc(-c3cccc(Br)c3)n2n1
6.00 | Nc1nc2ccnc(-c3cccc(C(Cl)Cl)c3)n2n1
6.15 | Nc1nc2ccnc(-c3cccc(C=O)c3)n2n1
5.66 | Nc1nc2ccnc(-c3cccc(C(F)(F)F)c3)n2n1
3.00 | O=C(O)c1cc(=O)c2c(OCC(O)COc3cccc4oc(C(=O)O)cc(=O)c34)cccc2o1 [CROMOLYN SODIUM]
4.85 | Nc1nc2ccnc(-c3cccnc3)n2n1
5.80 | CC(=O)Nc1nc2ccnc(-c3cccc(NS(=O)(=O)c4ccc(C)cc4)c3)n2n1
5.25 | Cc1cnc(-c2cccc(C(F)(F)F)c2)n2nc(N)nc12
5.37 | Nc1nc2ccnc(-c3cccc(Cl)c3)n2n1
4.70 | CC(=O)Nc1nc2ccnc(-c3cccc(C(F)(F)F)c3)n2n1
5.42 | Nc1nc2ccnc(-c3cccc([N+](=O)[O-])c3)n2n1
4.96 | CC(=O)Nc1nc2c(C)cnc(-c3cccc([N+](=O)[O-])c3)n2n1
4.99 | CNc1nc2ccnc(-c3cccc(C(F)(F)F)c3)n2n1
4.94 | CCOC(=O)c1cccc(-c2nccc3nc(N)nn23)c1
5.03 | OC(CCl)CNc1nc2ccnc(-c3cccc(C(F)(F)F)c3)n2n1 (stereo unspecified)
4.74 | Nc1nc2ccnc(-c3ccncc3)n2n1
5.06 | Cc1cnc(-c2cccc([N+](=O)[O-])c2)n2nc(N)nc12
5.60 | Cc1cnccc1-c1nccc2nc(N)nn12
4.78 | CCOC(=O)c1ccc(-c2nccc3nc(N)nn23)cc1
4.29 | CC(=O)Nc1nc2c(C)cnc(-c3cccc(NS(=O)(=O)c4ccc(C)cc4)c3)n2n1
5.25 | Nc1nc2ccnc(-c3cc[n+]([O-])cc3)n2n1
4.50 | Nc1nc2ccnc(-c3ccc(F)cc3)n2n1
5.82 | Cc1ccc(S(=O)(=O)Nc2cccc(-c3nccc4nc(N)nn34)c2)cc1
4.90 | C#Cc1cccc(-c2nccc3nc(N)nn23)c1
5.47 | Nc1nc2ccnc(-c3cccc(OC(F)F)c3)n2n1
6.15 | Nc1nc2ccnc(-c3cc(C(F)(F)F)cc(C(F)(F)F)c3)n2n1
5.46 | CN(C)C(=O)c1cccc(-c2nccc3nc(N)nn23)c1

Structure (SMILES) | pIC50
Cn1c(=O)c2nc[nH]c2n(C)c1=O.O [THEOPHYLLINE] | 3.51

system: Mus musculus; assay: Effective dose (ip) evaluated by Passive cutaneous anaphylaxis test (PCA) by injecting IgE serum intradermally in mice

Structure (SMILES) | ED50
Nc1nc2ccnc(-c3cccc(Br)c3)n2n1 | 142 mg/kg
Nc1nc2ccnc(-c3ccccc3F)n2n1 | 218 mg/kg
Nc1nc2ccnc(Cc3cccc(C(F)(F)F)c3)n2n1 | 178 mg/kg
Nc1nc2ccnc(-c3cccc(C(F)(F)F)c3)n2n1 | 166 mg/kg
Nc1nc2ccnc(-c3ccncc3)n2n1 | 14 mg/kg
Nc1nc2ccnc(-c3ccc(F)cc3)n2n1 | 178 mg/kg
Nc1nc2ccnc(-c3cccc(OC(F)F)c3)n2n1 | 138 mg/kg
Cn1c(=O)c2nc[nH]c2n(C)c1=O.O [THEOPHYLLINE] | 140 mg/kg

system: not listed separately; assay: Antiasthmatic activity against the immunoglobulin E (IgE) antigen using the human basophil asthma model; I = Inactive at 48 uM; type: functional

IC50 | Structure (SMILES)
Not Active | CCOC(=O)CNc1nc2ccnc(-c3cccc(C(F)(F)F)c3)n2n1
Not Active | Nc1nc2ccnc(-c3ccc[n+]([O-])c3)n2n1
Not Active | Nc1nc2ccnc(-c3ccccc3F)n2n1
Not Active | CCCc1cc2nc(N)nn2c(-c2cccc(C(F)(F)F)c2)n1
Not Active | Nc1nc2cc(C(F)(F)F)nc(-c3cccc(C(F)(F)F)c3)n2n1
Not Active | CC(=O)Nc1nc2ccnc(-c3cccc([N+](=O)[O-])c3)n2n1
Not Active | Cc1cnc(-c2ccc(C(F)(F)F)cc2)n2nc(N)nc12
Not Active | Nc1nc2ccnc(Cc3cccc(C(F)(F)F)c3)n2n1
Not Active | Cc1cccnc1-c1nccc2nc(N)nn12
Not Active | Nc1nc2ccnc(-c3ccc(C(F)(F)F)cc3)n2n1
Not Active | Nc1nc2ccnc(-c3ccccn3)n2n1
Not Active | Cc1ccc(S(=O)(=O)Nc2cccc(-c3ncc(C)c4nc(N)nn34)c2)cc1
Not Active | Cc1cc2nc(N)nn2c(-c2cccc(C(F)(F)F)c2)n1
Not Active | Cc1cnc(-c2cccc([N+](=O)[O-])c2)n2nc(N3CCOCC3)nc12
Not Active | Nc1nc2ccnc(-c3cc(Cl)cc(Cl)c3)n2n1
Not Active | Cc1cnc(-c2ccccc2)n2nc(N)nc12
Not Active | Nc1nc2ccnc(-c3cccc(CO)c3)n2n1

IC50 | Structure (SMILES)
Not Active | CC(=O)Nc1nc2c(C)cnc(-c3cccc(N)c3)n2n1
Not Active | CNc1cccc(-c2ncc(C)c3nc(NC)nn23)c1
Not Active | Nc1nc2ccnc(-c3cccc(F)c3)n2n1
Not Active | CCOC(=O)CN(C(C)=O)c1nc2ccnc(-c3cccc(C(F)(F)F)c3)n2n1
Not Active | C[n+]1cccc(-c2nccc3nc(N)nn23)c1.[I-]
Not Active | Cc1cnc(-c2cccc([N+](=O)[O-])c2)n2nc(Cl)nc12
Not Active | Nc1nc2ccnc(-c3ccccc3)n2n1
Not Active | FC(F)(F)c1cccc(-c2nccc3ncnn23)c1
Not Active | CCCc1c(C)nc(-c2cccc(C(F)(F)F)c2)n2nc(N)nc12
Not Active | Nc1nc2ccnc(-c3cccs3)n2n1
Not Active | FC(F)(F)c1cccc(-c2nccc3nc(NCC4CO4)nn23)c1 (stereo unspecified)
Not Active | Cc1cc2nc(N)nn2c(-c2ccc(C(F)(F)F)cc2)n1
Not Active | CN(C)/C=N/c1nc2ccnc(-c3cccc(C(F)(F)F)c3)n2n1
Not Active | CC(=O)N(C)c1nc2ccnc(-c3cccc(C(F)(F)F)c3)n2n1
Not Active | Nc1nc2ccnc(-c3cccc(C(=O)O)c3)n2n1
Not Active | Cc1cnc(-c2cccc(N)c2)n2nc(N)nc12
Not Active | CN(C)c1nc2ccnc(-c3cccc(C(F)(F)F)c3)n2n1
